# Results taken from ChEMBL document CHEMBL4342528, “Discovery of a First-in-Class Protein Arginine Methyltransferase 6 (PRMT6) Covalent Inhibitor” (J Med Chem, 2020).
# Activity calls are given as the source filed them. The rule behind the calls is not given here.
# Assays:
# Homo sapiens [1] = species: Homo sapiens; experiment: Selectivity index, ratio of IC50 for human PRMT8 to IC50 for human PRMT6
# Method in brief: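 Radiometric SPA: ³H-methyl transfer from ³H-SAM to biotin-labeled peptide, captured on streptavidin/scintillant-coated plate, counts per minute read; substrate and cofactor each at their Km for the enzyme; compound titrated; IC50 from triplicate determinations, mean ± SD.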
# [2] = biological target: DNA (cytosine-5)-methyltransferase 1 (Homo sapiens) (UniProt P26358); experiment: Inhibition of DNMT1 (unknown origin) at 10 uM using double-stranded DNA substrate using [3H-SAM] incubated for 1 hr by scintillation proximity assay
# Chain of DNA (cytosine-5)-methyltransferase 1 (Homo sapiens) (P26358 whole entry): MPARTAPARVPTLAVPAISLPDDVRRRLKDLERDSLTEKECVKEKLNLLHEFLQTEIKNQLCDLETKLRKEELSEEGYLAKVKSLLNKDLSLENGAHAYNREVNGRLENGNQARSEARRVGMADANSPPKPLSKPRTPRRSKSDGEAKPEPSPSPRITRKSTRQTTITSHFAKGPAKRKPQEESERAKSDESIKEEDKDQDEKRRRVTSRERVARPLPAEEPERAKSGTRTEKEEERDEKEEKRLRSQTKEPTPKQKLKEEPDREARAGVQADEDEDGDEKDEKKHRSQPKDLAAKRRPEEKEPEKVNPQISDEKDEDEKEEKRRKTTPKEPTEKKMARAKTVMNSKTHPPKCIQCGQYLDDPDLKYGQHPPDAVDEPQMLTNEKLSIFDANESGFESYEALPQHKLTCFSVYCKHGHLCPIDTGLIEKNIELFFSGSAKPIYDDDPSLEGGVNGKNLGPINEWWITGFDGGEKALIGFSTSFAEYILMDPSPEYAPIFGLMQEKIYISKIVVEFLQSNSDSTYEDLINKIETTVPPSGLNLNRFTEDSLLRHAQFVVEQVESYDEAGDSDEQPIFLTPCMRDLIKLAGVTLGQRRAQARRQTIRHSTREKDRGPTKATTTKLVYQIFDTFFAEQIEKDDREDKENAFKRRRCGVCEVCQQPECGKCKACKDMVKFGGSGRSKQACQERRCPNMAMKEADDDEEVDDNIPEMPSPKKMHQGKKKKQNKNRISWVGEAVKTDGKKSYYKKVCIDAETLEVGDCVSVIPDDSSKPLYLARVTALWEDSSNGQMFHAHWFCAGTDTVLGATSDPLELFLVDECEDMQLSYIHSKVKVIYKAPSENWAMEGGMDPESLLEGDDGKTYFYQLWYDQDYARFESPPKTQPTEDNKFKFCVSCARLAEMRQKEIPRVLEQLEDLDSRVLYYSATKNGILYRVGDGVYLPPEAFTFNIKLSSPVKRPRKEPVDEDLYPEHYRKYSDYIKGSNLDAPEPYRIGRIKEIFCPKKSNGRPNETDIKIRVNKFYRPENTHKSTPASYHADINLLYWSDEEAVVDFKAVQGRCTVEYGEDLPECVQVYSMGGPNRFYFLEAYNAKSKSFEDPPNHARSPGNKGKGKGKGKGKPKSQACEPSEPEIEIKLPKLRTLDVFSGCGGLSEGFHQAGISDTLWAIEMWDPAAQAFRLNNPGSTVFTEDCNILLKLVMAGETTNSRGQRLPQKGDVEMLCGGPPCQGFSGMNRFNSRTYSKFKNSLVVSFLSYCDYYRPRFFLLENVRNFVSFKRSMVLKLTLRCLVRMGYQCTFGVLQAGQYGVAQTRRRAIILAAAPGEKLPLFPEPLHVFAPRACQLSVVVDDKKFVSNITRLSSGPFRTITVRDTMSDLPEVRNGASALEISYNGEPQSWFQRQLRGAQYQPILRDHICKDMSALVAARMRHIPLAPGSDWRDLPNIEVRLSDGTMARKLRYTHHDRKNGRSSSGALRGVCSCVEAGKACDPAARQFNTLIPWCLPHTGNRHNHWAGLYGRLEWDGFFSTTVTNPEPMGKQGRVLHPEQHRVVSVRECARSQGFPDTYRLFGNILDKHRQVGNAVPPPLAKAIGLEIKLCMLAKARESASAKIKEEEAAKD
# Method in brief: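 Panel of 33 methyltransferases (22 PKMTs, 3 DNMTs, 8 PRMTs), each tested at 10 and 50 μM compound. Activity was read as ³H-methyl transfer from ³H-SAM in a radiometric assay done as previously described.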
# Homo sapiens [3] = species: Homo sapiens; experiment: Selectivity index, ratio of IC50 for human PRMT3 to IC50 for human PRMT6
smiles,measurement,setting,value
C=CC(=O)Nc1cccc(-c2c[nH]cc2CN(C)CCN)c1,Ratio IC50,Homo sapiens [1],6
same,inhibition,[2],inactive
same,Ratio IC50,Homo sapiens [3],167
